Measurements from ChEMBL document CHEMBL1287712, “Synthetic analogs of indole-containing natural products as inhibitors of sortase A and isocitrate lyase” (Bioorg Med Chem Lett, 2010).
≈ marks a conversion by molar mass, not a printed value. Where “and” joins values, the source holds several entries; their conditions need not be identical. Equal entries are not always repeated.

Experiments:
Isocitrate lyase = Isocitrate lyase (Candida albicans, UniProt Q9P8Q7); assay: Inhibition of Candida albicans isocitrate lyase
Sequence of Isocitrate lyase (Q9P8Q7 whole entry): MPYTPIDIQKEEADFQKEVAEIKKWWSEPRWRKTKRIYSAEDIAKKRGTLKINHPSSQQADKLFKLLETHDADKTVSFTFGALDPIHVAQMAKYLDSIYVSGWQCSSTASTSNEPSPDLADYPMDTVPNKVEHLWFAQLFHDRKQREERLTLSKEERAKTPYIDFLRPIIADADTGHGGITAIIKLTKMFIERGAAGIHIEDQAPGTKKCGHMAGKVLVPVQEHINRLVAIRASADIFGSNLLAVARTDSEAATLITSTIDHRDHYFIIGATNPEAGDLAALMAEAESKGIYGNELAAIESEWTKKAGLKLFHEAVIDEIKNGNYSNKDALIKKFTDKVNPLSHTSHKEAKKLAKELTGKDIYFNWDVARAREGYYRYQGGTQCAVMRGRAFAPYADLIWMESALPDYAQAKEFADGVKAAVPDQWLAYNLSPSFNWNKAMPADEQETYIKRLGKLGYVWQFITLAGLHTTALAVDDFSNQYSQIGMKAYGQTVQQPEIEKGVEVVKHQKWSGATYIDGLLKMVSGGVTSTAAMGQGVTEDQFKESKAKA

Sortase A = biological target: T1, Sortase A (Staphylococcus aureus, UniProt Q9S446); assay: Inhibition of Staphylococcus aureus Sortase A
T1 sequence (Q9S446 whole entry): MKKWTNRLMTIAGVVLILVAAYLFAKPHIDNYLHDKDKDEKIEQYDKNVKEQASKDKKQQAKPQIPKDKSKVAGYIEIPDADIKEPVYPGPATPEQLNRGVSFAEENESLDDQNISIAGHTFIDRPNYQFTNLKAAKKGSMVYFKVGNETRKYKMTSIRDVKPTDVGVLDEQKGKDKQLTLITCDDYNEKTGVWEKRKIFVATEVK

Staphylococcus aureus = assay: Antimicrobial activity against Staphylococcus aureus ATCC 6538p; type: functional
How it was run: (§1)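 MIC by two-fold serial broth dilution in microtiter format. MIC taken as the lowest concentration giving complete growth inhibition relative to the negative control.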

Bacillus subtilis = assay: Antimicrobial activity against Bacillus subtilis ATCC 6633; type: functional; how it was run: as §1
Salmonella typhimurium = assay: Antimicrobial activity against Salmonella Typhimurium ATCC 14028; type: functional, Salmonella enterica subsp. enterica serovar Typhimurium; settings: Salmonella enterica; how it was run: as §1
Proteus vulgaris = assay: Antimicrobial activity against Proteus vulgaris ATCC 3851; type: functional; how it was run: as §1
Micrococcus luteus = assay: Antimicrobial activity against Micrococcus luteus IFC 12708; type: functional; how it was run: as §1
Escherichia coli = assay: Antimicrobial activity against Escherichia coli ATCC 25922; type: functional; how it was run: as §1

O=C(O)C(=O)c1c[nH]c2ccc(O)cc12
IC50 (Isocitrate lyase): > 487 µM
IC50 (Sortase A): > 487 µM

COc1ccc2[nH]cc(C(=O)C(=O)O)c2c1
IC50 (Isocitrate lyase): > 456 µM
IC50 (Sortase A): > 456 µM

Cc1[nH]c2ccccc2c1C(=O)C(=O)O
IC50 (Isocitrate lyase): > 492 µM
IC50 (Sortase A): 133 µM
MIC (Staphylococcus aureus): > 200 µg/mL
MIC (Bacillus subtilis): > 200 µg/mL
MIC (Salmonella typhimurium): > 200 µg/mL
MIC (Proteus vulgaris): > 200 µg/mL
MIC (Micrococcus luteus): > 200 µg/mL
MIC (Escherichia coli): > 200 µg/mL

CCCCCC1NCCc2c1[nH]c1ccccc21 (centres undefined)
IC50 (Isocitrate lyase): > 413 µM
IC50 (Sortase A): > 413 µM

CCCCCC1NCCc2c1[nH]c1ccc(OC)cc21 (centres undefined)
IC50 (Isocitrate lyase): > 367 µM
IC50 (Sortase A): > 367 µM

Oc1ccc2[nH]c3c(c2c1)CCNC3c1ccccc1 (centres undefined)
IC50 (Isocitrate lyase): > 378 µM
IC50 (Sortase A): 106 µM
MIC (Staphylococcus aureus): 100 µg/mL (≈ 378 µM)
MIC (Bacillus subtilis): 100 µg/mL (≈ 378 µM)
MIC (Salmonella typhimurium): 100 µg/mL (≈ 378 µM)
MIC (Proteus vulgaris): 100 µg/mL (≈ 378 µM)
MIC (Micrococcus luteus): 100 µg/mL (≈ 378 µM)
MIC (Escherichia coli): > 200 µg/mL

c1ccc(C2=NCCc3c2[nH]c2ccccc32)cc1
IC50 (Isocitrate lyase): > 406 µM
IC50 (Sortase A): 97.4 µM and 97 µM
MIC (Staphylococcus aureus): > 200 µg/mL
MIC (Bacillus subtilis): > 200 µg/mL
MIC (Salmonella typhimurium): > 200 µg/mL
MIC (Proteus vulgaris): > 200 µg/mL
MIC (Micrococcus luteus): > 200 µg/mL
MIC (Escherichia coli): > 200 µg/mL

O=C(Nc1ccccc1)C(=O)c1c[nH]c2ccc(O)cc12
IC50 (Isocitrate lyase): > 357 µM
IC50 (Sortase A): > 357 µM

COc1ccc2[nH]cc(C(=O)C(=O)Nc3ccccc3)c2c1
IC50 (Isocitrate lyase): > 340 µM
IC50 (Sortase A): > 340 µM

COc1ccc2[nH]c3c(c2c1)CCNC3c1ccccc1 (centres undefined)
IC50 (Isocitrate lyase): > 359 µM
IC50 (Sortase A): 115 µM
MIC (Staphylococcus aureus): > 200 µg/mL
MIC (Bacillus subtilis): > 200 µg/mL
MIC (Salmonella typhimurium): > 200 µg/mL
MIC (Proteus vulgaris): > 200 µg/mL
MIC (Micrococcus luteus): > 200 µg/mL
MIC (Escherichia coli): > 200 µg/mL

c1ccc2cc(C3NCCc4c3[nH]c3ccccc43)ccc2c1 (centres undefined)
IC50 (Isocitrate lyase): 137 µM
IC50 (Sortase A): > 335 µM
MIC (Staphylococcus aureus): 12.5 µg/mL (≈ 41.9 µM)
MIC (Bacillus subtilis): 6.25 µg/mL (≈ 20.9 µM)
MIC (Salmonella typhimurium): 12.5 µg/mL (≈ 41.9 µM)
MIC (Proteus vulgaris): 6.25 µg/mL (≈ 20.9 µM)
MIC (Micrococcus luteus): 12.5 µg/mL (≈ 41.9 µM)
MIC (Escherichia coli): 50 µg/mL (≈ 168 µM)

COc1ccc(C2NCCc3c2[nH]c2ccccc32)cc1 (centres undefined)
IC50 (Isocitrate lyase): 180 µM
IC50 (Sortase A): > 359 µM
MIC (Staphylococcus aureus): 12.5 µg/mL (≈ 44.9 µM)
MIC (Bacillus subtilis): 6.25 µg/mL (≈ 22.5 µM)
MIC (Salmonella typhimurium): 6.25 µg/mL (≈ 22.5 µM)
MIC (Proteus vulgaris): 6.25 µg/mL (≈ 22.5 µM)
MIC (Micrococcus luteus): 6.25 µg/mL (≈ 22.5 µM)
MIC (Escherichia coli): 50 µg/mL (≈ 180 µM)

COc1ccc2[nH]c3c(c2c1)CCN=C3c1ccccc1
IC50 (Isocitrate lyase): > 362 µM
IC50 (Sortase A): 25.3 µM and 25 µM
MIC (Staphylococcus aureus): > 200 µg/mL
MIC (Bacillus subtilis): > 200 µg/mL
MIC (Salmonella typhimurium): > 200 µg/mL
MIC (Proteus vulgaris): > 200 µg/mL
MIC (Micrococcus luteus): > 200 µg/mL
MIC (Escherichia coli): > 200 µg/mL

c1ccc(C2NCCc3c2[nH]c2ccccc32)cc1 (centres undefined)
IC50 (Isocitrate lyase): > 403 µM
IC50 (Sortase A): > 403 µM

COc1cccc(C2NCCc3c2[nH]c2ccccc32)c1 (centres undefined)
IC50 (Isocitrate lyase): 75 µM and 75.4 µM
IC50 (Sortase A): > 359 µM
MIC (Staphylococcus aureus): 6.25 µg/mL (≈ 22.5 µM)
MIC (Bacillus subtilis): 12.5 µg/mL (≈ 44.9 µM)
MIC (Salmonella typhimurium): 12.5 µg/mL (≈ 44.9 µM)
MIC (Proteus vulgaris): 12.5 µg/mL (≈ 44.9 µM)
MIC (Micrococcus luteus): 12.5 µg/mL (≈ 44.9 µM)
MIC (Escherichia coli): 50 µg/mL (≈ 180 µM)

O=C(O)C1NCCc2c1[nH]c1ccc(O)cc21 (centres undefined)
IC50 (Isocitrate lyase): > 431 µM
IC50 (Sortase A): > 431 µM

O=C(O)C1NCCc2c1[nH]c1ccccc21 (centres undefined)
IC50 (Isocitrate lyase): > 462 µM
IC50 (Sortase A): > 462 µM

O=C(Nc1ccccc1)C(=O)c1c[nH]c2ccccc12
IC50 (Isocitrate lyase): > 378 µM
IC50 (Sortase A): 174 µM
MIC (Staphylococcus aureus): > 200 µg/mL
MIC (Bacillus subtilis): > 200 µg/mL
MIC (Salmonella typhimurium): > 200 µg/mL
MIC (Proteus vulgaris): > 200 µg/mL
MIC (Micrococcus luteus): > 200 µg/mL
MIC (Escherichia coli): > 200 µg/mL

COc1ccc2[nH]c3c(c2c1)CCNC3C(=O)O (centres undefined)
IC50 (Isocitrate lyase): > 406 µM
IC50 (Sortase A): > 406 µM

O=C1NCCc2c1[nH]c1ccc(O)cc21
IC50 (Isocitrate lyase): > 495 µM
IC50 (Sortase A): > 495 µM

COC(=O)c1c[nH]c2ccc(O)cc12
IC50 (Isocitrate lyase): > 523 µM
IC50 (Sortase A): > 523 µM

O=C(O)C1=NCCc2c1[nH]c1ccc(O)cc21
IC50 (Sortase A): 291 µM and 290 µM

O=Cc1c[nH]c2ccc(O)cc12
IC50 (Sortase A): > 621 µM

Cc1[nH]c2ccccc2c1C(=O)C(=O)Nc1ccccc1
IC50 (Isocitrate lyase): > 359 µM
IC50 (Sortase A): 61.1 µM and 61 µM
MIC (Staphylococcus aureus): > 200 µg/mL
MIC (Bacillus subtilis): > 200 µg/mL
MIC (Salmonella typhimurium): > 200 µg/mL
MIC (Proteus vulgaris): > 200 µg/mL
MIC (Micrococcus luteus): > 200 µg/mL
MIC (Escherichia coli): > 200 µg/mL

O=C(O)C(=O)c1c[nH]c2ccccc12
IC50 (Isocitrate lyase): > 529 µM
IC50 (Sortase A): 68.7 µM and 69 µM
MIC (Staphylococcus aureus): > 200 µg/mL
MIC (Bacillus subtilis): > 200 µg/mL
MIC (Salmonella typhimurium): > 200 µg/mL
MIC (Proteus vulgaris): > 200 µg/mL
MIC (Micrococcus luteus): > 200 µg/mL
MIC (Escherichia coli): > 200 µg/mL

CC1(C)S[C@@H]2[C@H](NC(=O)[C@H](N)c3ccccc3)C(=O)N2[C@H]1C(=O)O [AMPICILLIN]
MIC (Staphylococcus aureus): 1.56 µg/mL (≈ 4.46 µM)
MIC (Bacillus subtilis): 0.78 µg/mL (≈ 2.23 µM)
MIC (Salmonella typhimurium): 1.56 µg/mL (≈ 4.46 µM)
MIC (Proteus vulgaris): 0.78 µg/mL (≈ 2.23 µM)
MIC (Micrococcus luteus): 0.78 µg/mL (≈ 2.23 µM)
MIC (Escherichia coli): 50 µg/mL (≈ 143 µM)

O=C(CO)c1c[nH]c2ccc(O)cc12 [HYRTIOSIN A]
IC50 (Sortase A): > 523 µM

O=C(C(=O)c1c[nH]c2ccc(O)cc12)c1c[nH]c2ccc(O)cc12 [HYRTIOSIN B]
IC50 (Isocitrate lyase): 90.5 µM
IC50 (Sortase A): > 312 µM

NCCc1c[nH]c2ccc(O)cc12 [SEROTONIN]
IC50 (Sortase A): > 567 µM
